According to ChEMBL document CHEMBL1145247, “4-Alkyl and 4,4'-dialkyl 1,2-bis(4-chlorophenyl)pyrazolidine-3,5-dione derivatives as new inhibitors of bacterial cell wall biosynthesis” (Bioorg Med Chem Lett, 2005):
Converted amounts (≈) assume the structure as drawn. Blank lines part the entries; values can stand above or below the molecule they belong to.

What was measured:
Escherichia coli [1] = test: Minimum inhibitory concentration against cell wall biosynthesis of Escherichia coli GC 4559; type: functional
Outline: (§1)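 Broth microdilution per NCCLS M7-A3. Mueller–Hinton broth for staphylococci and enterococci, 2-fold serial dilutions of agent. Final inoculum 1–5 × 10^5 CFU/mL.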

Enterococcus faecalis [2] = test: Minimum inhibitory concentration against cell wall biosynthesis of vancomycin susceptible (ATCC) Enterococcus faecalis GC 4555; type: functional; outline: as §1
Escherichia coli [3] = test: Minimum inhibitory concentration against cell wall biosynthesis of Escherichia coli GC 4560; type: functional
Staphylococcus aureus [4] = test: Minimum inhibitory concentration against cell wall biosynthesis of methicillin susceptible Staphylococcus aureus GC 4543; type: functional
Outline: (§2)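 Broth microdilution per NCCLS M7-A3 in Mueller–Hinton broth, aerobic. Agents tested as 2-fold serial dilutions, with a final inoculum of 1–5 × 10^5 CFU/mL. Plates incubated 18–22 h at 35 °C in ambient air. MIC read as the endpoint.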

Streptococcus pneumoniae [5] = test: Minimum inhibitory concentration against cell wall biosynthesis of penicillin resistant Streptococcus pneumoniae GC 1894 (PRSP) in the presence of 4% bovine serum albumin; type: functional
Streptococcus pneumoniae [6] = test: Minimum inhibitory concentration against cell wall biosynthesis of penicillin resistant Streptococcus pneumoniae GC 1894 (PRSP); type: functional
Outline: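 Broth microdilution per NCCLS M7-A3, using Mueller–Hinton broth supplemented with 5% sheep blood. Agents tested as 2-fold serial dilutions, with a final inoculum of 1–5 × 10^5 CFU/mL.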

[7] = target: T1, UDP-N-acetylenolpyruvoylglucosamine reductase (Escherichia coli K-12, UniProt P08373); test: Inhibitory concentration against MurB enzyme in Escherichia coli
T1 sequence (P08373 whole entry): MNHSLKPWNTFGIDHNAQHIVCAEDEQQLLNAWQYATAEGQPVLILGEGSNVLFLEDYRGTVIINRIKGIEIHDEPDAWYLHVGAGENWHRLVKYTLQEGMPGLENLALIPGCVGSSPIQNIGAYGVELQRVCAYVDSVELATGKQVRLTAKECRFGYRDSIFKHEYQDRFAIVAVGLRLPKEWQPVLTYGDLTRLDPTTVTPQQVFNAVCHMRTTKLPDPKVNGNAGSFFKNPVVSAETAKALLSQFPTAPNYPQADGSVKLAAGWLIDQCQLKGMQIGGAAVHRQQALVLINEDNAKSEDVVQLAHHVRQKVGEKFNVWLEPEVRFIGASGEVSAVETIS
Outline: (§3)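 Enzyme (20 nM) preincubated 20 min with inhibitor, then substrates added to final 50 µM EP-UNAG and 100 µM NADPH. Activity followed spectrophotometrically. At least six inhibitor concentrations between 1.5 and 50 µM per compound. IC50 from sigmoid Hill curve fit (0–100).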

Enterococcus faecalis [8] = test: Minimum inhibitory concentration against cell wall biosynthesis of vancomycin resistant Enterococcus faecalis GC 2242 (VRE); type: functional; outline: as §2
[9] = target: UDP-N-acetylglucosamine 1-carboxyvinyltransferase (Escherichia coli K-12, UniProt P0A749); test: Inhibitory concentration against MurA enzyme in Escherichia coli
Outline: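 Enzyme preincubated with inhibitor 10 min at 37 °C before substrates were added. Reaction ran 30 min at 37 °C and was stopped with malachite green reagent (0.03% malachite green, 1.4% ammonium molybdate, 1.3 N HCl) for phosphate read-out.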

[10] = target: T2, UDP-N-acetylenolpyruvoylglucosamine reductase (Staphylococcus aureus, UniProt P61431); test: Inhibitory concentration against MurB enzyme in Staphylococcus aureus; outline: as §3
T2 sequence (P61431 whole entry): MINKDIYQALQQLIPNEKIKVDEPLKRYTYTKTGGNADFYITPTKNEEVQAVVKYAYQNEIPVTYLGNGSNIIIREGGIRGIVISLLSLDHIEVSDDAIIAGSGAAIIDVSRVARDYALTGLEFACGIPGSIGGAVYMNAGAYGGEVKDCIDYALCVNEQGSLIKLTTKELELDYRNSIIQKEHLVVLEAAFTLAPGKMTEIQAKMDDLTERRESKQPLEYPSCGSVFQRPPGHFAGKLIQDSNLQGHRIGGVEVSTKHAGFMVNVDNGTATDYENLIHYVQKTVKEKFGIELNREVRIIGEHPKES

Staphylococcus aureus [11] = test: Minimum inhibitory concentration against cell wall biosynthesis of methicillin resistant Staphylococcus aureus GC 1131; type: functional; outline: as §2
[12] = Minimum inhibitory concentration against cell wall biosynthesis of methicillin-susceptible Coagulase negative staphylococcus GC 646 (MSCNS); type: functional; outline: as §1
Escherichia coli [13] = test: Minimal inhibitory concentration against Escherichia coli GC 4560 was determined; type: functional; outline: as §1

Chain of UDP-N-acetylglucosamine 1-carboxyvinyltransferase (P0A749 whole entry): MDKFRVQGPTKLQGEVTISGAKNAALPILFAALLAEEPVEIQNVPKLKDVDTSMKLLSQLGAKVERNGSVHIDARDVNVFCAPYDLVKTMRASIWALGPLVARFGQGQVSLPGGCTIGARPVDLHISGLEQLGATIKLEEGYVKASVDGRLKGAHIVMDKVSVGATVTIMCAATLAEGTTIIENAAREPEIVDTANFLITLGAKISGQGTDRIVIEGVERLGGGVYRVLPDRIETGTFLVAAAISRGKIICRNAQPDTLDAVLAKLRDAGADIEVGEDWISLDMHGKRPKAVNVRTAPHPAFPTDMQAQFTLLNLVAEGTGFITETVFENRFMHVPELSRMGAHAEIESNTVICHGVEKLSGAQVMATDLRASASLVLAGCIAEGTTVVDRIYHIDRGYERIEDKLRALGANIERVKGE

SMILES: O=C(CCC1C(=O)N(c2ccc(Cl)cc2)N(c2ccc(Cl)cc2)C1=O)c1ccc(F)cc1
MIC (Escherichia coli [1]): > 200 µM | MIC (Enterococcus faecalis [2]): 100 µM (≈ 47.1 µg/mL) | MIC (Escherichia coli [3]): 200 µM (≈ 94.3 µg/mL) | MIC (Staphylococcus aureus [4]): 100 µM (≈ 47.1 µg/mL) | MIC (Streptococcus pneumoniae [5]): > 200 µM | MIC (Streptococcus pneumoniae [6]): 50 µM (≈ 23.6 µg/mL) | IC50 [7]: 13 µM | MIC (Enterococcus faecalis [8]): 100 µM (≈ 47.1 µg/mL) | IC50 [9]: 46.9 µM | IC50 [10]: 18 µM | MIC (Staphylococcus aureus [11]): 100 µM (≈ 47.1 µg/mL) | MIC [12]: 200 µM (≈ 94.3 µg/mL)

SMILES: O=C1C(Cc2ccc(Cl)cc2Cl)C(=O)N(c2ccc(Cl)cc2)N1c1ccc(Cl)cc1
MIC (Escherichia coli [1]): > 200 µM | MIC (Enterococcus faecalis [2]): 100 µM (≈ 48 µg/mL) | MIC (Escherichia coli [3]): 100 µM (≈ 48 µg/mL) | MIC (Staphylococcus aureus [4]): 50 µM (≈ 24 µg/mL) | MIC (Streptococcus pneumoniae [5]): > 200 µM | MIC (Streptococcus pneumoniae [6]): 12.5 µM (≈ 6 µg/mL) | IC50 [7]: 11 µM | MIC (Enterococcus faecalis [8]): 50 µM (≈ 24 µg/mL) | IC50 [9]: > 50 µM | IC50 [10]: 29 µM | MIC (Staphylococcus aureus [11]): 50 µM (≈ 24 µg/mL) | MIC [12]: 50 µM (≈ 24 µg/mL)

SMILES: O=C1C(CCCCc2ccccc2)C(=O)N(c2ccc(Cl)cc2)N1c1ccc(Cl)cc1
MIC (Escherichia coli [1]): > 200 µM | MIC (Enterococcus faecalis [2]): 200 µM (≈ 90.7 µg/mL) | MIC (Escherichia coli [3]): > 200 µM | MIC (Staphylococcus aureus [4]): 200 µM (≈ 90.7 µg/mL) | MIC (Streptococcus pneumoniae [5]): > 200 µM | MIC (Streptococcus pneumoniae [6]): 25 µM (≈ 11.3 µg/mL) | IC50 [7]: 5.6 µM | MIC (Enterococcus faecalis [8]): 100 µM (≈ 45.3 µg/mL) | IC50 [9]: 23.8 µM | IC50 [10]: 6.8 µM | MIC (Staphylococcus aureus [11]): 200 µM (≈ 90.7 µg/mL) | MIC [12]: 200 µM (≈ 90.7 µg/mL)

SMILES: O=C1C(CCCCCc2ccccc2)C(=O)N(c2ccc(Cl)cc2)N1c1ccc(Cl)cc1
MIC (Escherichia coli [1]): > 200 µM | MIC (Enterococcus faecalis [2]): 100 µM (≈ 46.7 µg/mL) | MIC (Escherichia coli [3]): > 200 µM | MIC (Staphylococcus aureus [4]): 100 µM (≈ 46.7 µg/mL) | MIC (Streptococcus pneumoniae [5]): > 200 µM | MIC (Streptococcus pneumoniae [6]): 25 µM (≈ 11.7 µg/mL) | IC50 [7]: 10 µM | MIC (Enterococcus faecalis [8]): 200 µM (≈ 93.5 µg/mL) | IC50 [9]: 42.3 µM | IC50 [10]: 32 µM | MIC (Staphylococcus aureus [11]): 200 µM (≈ 93.5 µg/mL) | MIC [12]: > 200 µM

MIC (Escherichia coli [13]): 25 µM (≈ 12.8 µg/mL) | MIC (Escherichia coli [1]): > 200 µM | MIC (Enterococcus faecalis [2]): 25 µM (≈ 12.8 µg/mL) | MIC (Escherichia coli [3]): 25 µM (≈ 12.8 µg/mL) | MIC (Staphylococcus aureus [4]): 6.25 µM (≈ 3.2 µg/mL) | IC50 [7]: 11 µM | IC50 [9]: > 50 µM | IC50 [10]: 12 µM | MIC [12]: 6.25 µM (≈ 3.2 µg/mL)
SMILES: N#Cc1ccccc1-c1ccc(CC2C(=O)N(c3ccc(Cl)cc3)N(c3ccc(Cl)cc3)C2=O)cc1

SMILES: CC1(CCCCCCc2ccccc2)C(=O)N(c2ccc(Cl)cc2)N(c2ccc(Cl)cc2)C1=O
MIC (Escherichia coli [1]): > 200 µM | MIC (Enterococcus faecalis [2]): 200 µM (≈ 99.1 µg/mL) | MIC (Escherichia coli [3]): 200 µM (≈ 99.1 µg/mL) | MIC (Staphylococcus aureus [4]): > 200 µM | MIC (Streptococcus pneumoniae [5]): > 200 µM | MIC (Streptococcus pneumoniae [6]): 0.78 µM (≈ 0.386 µg/mL) | IC50 [7]: > 50 µM | MIC (Enterococcus faecalis [8]): 100 µM (≈ 49.5 µg/mL) | IC50 [9]: > 50 µM | IC50 [10]: > 50 µM | MIC [12]: > 200 µM

SMILES: O=C(CC1C(=O)N(c2ccc(Cl)cc2)N(c2ccc(Cl)cc2)C1=O)c1ccc(F)cc1
MIC (Escherichia coli [1]): > 200 µM | MIC (Enterococcus faecalis [2]): 50 µM (≈ 22.9 µg/mL) | MIC (Escherichia coli [3]): 200 µM (≈ 91.5 µg/mL) | MIC (Staphylococcus aureus [4]): 25 µM (≈ 11.4 µg/mL) | MIC (Streptococcus pneumoniae [5]): > 200 µM | MIC (Streptococcus pneumoniae [6]): 25 µM (≈ 11.4 µg/mL) | IC50 [7]: 5.4 µM | MIC (Enterococcus faecalis [8]): 50 µM (≈ 22.9 µg/mL) | IC50 [9]: 8.4 µM | IC50 [10]: 5.2 µM | MIC (Staphylococcus aureus [11]): 25 µM (≈ 11.4 µg/mL) | MIC [12]: > 200 µM

SMILES: O=C1C(CCOCc2ccccc2)C(=O)N(c2ccc(Cl)cc2)N1c1ccc(Cl)cc1
MIC (Escherichia coli [1]): > 200 µM | MIC (Enterococcus faecalis [2]): 200 µM (≈ 91.1 µg/mL) | MIC (Escherichia coli [3]): 200 µM (≈ 91.1 µg/mL) | MIC (Staphylococcus aureus [4]): 200 µM (≈ 91.1 µg/mL) | MIC (Streptococcus pneumoniae [5]): > 200 µM | MIC (Streptococcus pneumoniae [6]): 25 µM (≈ 11.4 µg/mL) | IC50 [7]: 11 µM | MIC (Enterococcus faecalis [8]): 100 µM (≈ 45.5 µg/mL) | IC50 [9]: 33.4 µM | IC50 [10]: 11 µM | MIC (Staphylococcus aureus [11]): 100 µM (≈ 45.5 µg/mL) | MIC [12]: 200 µM (≈ 91.1 µg/mL)

MIC (Escherichia coli [1]): > 200 µM | MIC (Enterococcus faecalis [2]): > 200 µM | MIC (Escherichia coli [3]): > 200 µM | IC50 [7]: > 50 µM | IC50 [9]: > 50 µM | IC50 [10]: > 50 µM | MIC [12]: > 200 µM
SMILES: Cc1c(OCC(=O)c2ccc(F)cc2F)n(-c2ccc(Cl)cc2)n(-c2ccc(Cl)cc2)c1=O
